A short description of series [1]: Cmax in cynomolgus monkey at 5 mg/kg, po. It counts as ADME, organism-based, Macaca fascicularis. Also noted: route oral, dose 5 mg/kg. As to conditions: in vivo.
Series [2] can be described thus: Oral bioavailability in cynomolgus monkey at 5 mg/kg. Conditions: in vivo. It counts as ADME, organism-based, Macaca fascicularis.
The nature of series [3]: Toxicity in Sprague-Dawley rat assessed as effect on respiratory system administered as single dose. Conditions: in vivo. A digest of the protocol:
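Single-dose CNS and respiratory safety studies in rats.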

The nature of series [4]: Toxicity in cynomolgus monkey assessed as effect on clinical pathology measured up to 13 weeks. Also noted: species or system Macaca fascicularis. As to conditions: in vivo, 2184 h. A digest of the protocol:
(§1)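 GLP toxicity studies lasting up to 13 weeks, run in Sprague-Dawley rats and cynomolgus monkeys.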

The nature of series [5]: Clearance in rat at 1 mg/kg, iv relative to hepatic blood flow. It counts as ADME, organism-based. Conditions: in vivo.
Series [6] can be described thus: AUC (infinity) in cynomolgus monkey at 100 mg/kg. It counts as ADME, organism-based, Macaca fascicularis. Also noted: time infinity, dose 100 mg/kg. Conditions: in vivo. A digest of the protocol: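 Sprague-Dawley rats and cynomolgus monkeys given compound daily in GLP toxicity studies lasting up to 13 weeks; daily AUCinf taken at the no-observed-adverse-effect dose level of each species.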

Series [7] in a line: Toxicity in Sprague-Dawley rat assessed as histopathological changes measured up to 13 weeks. Conditions: in vivo, 2184 h. A digest of the protocol: as §1
The nature of series [8]: Kinetic solubility of compound at pH 1.5 by shake flask method. It counts as physicochemical. Conditions: buffer, read-out: Kinetic_solubility.

Bounds are passed on as bounds.

A word on the Cmax: it is the peak of the concentration-time curve. The term bioavailability denotes dose-corrected exposure relative to a reference, in per cent. As usually defined, the AUC(0-inf) is total exposure, with the tail of the curve extrapolated.

In series [1], `Cc1cc(-c2ccnc(Nc3cnn(C)c3)n2)ccc1CNC(=O)N1CC(OC(C)C)C1` displayed a Cmax of 282 ng/mL. The molecule also had a bioavailability in series [2] of 32%. Also, the Activity entry in series [3], in series [4] and in series [7] was “Non-Toxic” throughout. The same molecule registered a CL in series [5] of 6%. Also, the AUC(0-inf) in series [6] stood at 129 µg·h/mL. The solubility kinetic in series [8] is more than 50 µg/mL.
